How the values were obtained:
[1] = target: T1, Cyclin-dependent kinase 2/cyclin E (Homo sapiens, UniProt P24941); assay: Inhibition of CDK2/Cyclin E in presence of 15 uM ATP; format: protein-complex assay
[2] = target: Tyrosine-protein kinase ABL1 (Homo sapiens) (UniProt P00519); assay: Activity of c-ABL at 10 uM
Summary of the method: (§1)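 Radiometric kinase assay at 10 µM inhibitor, run in duplicate. c-Abl, CHK1, GSK3β, p70S6K, PKA and PKBα were run in 8 mM MOPS pH 7.0 with 0.2 mM EDTA. MAPK1 and SAPK2α were run in 25 mM Tris pH 7.5 with 0.02 mM EGTA. CK2 was run in 20 mM HEPES pH 7.6, 0.15 M NaCl, 0.1 mM EDTA, 2 mM DTT and 0.1% Triton X-100. All had 10 mM Mg-acetate, 10 µM ATP, [γ-33P]ATP and a peptide substrate; 40 min; H3PO4 stop; P30 filter; scintillation counting.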

[3] = target: Casein kinase II (Homo sapiens) (UniProt P67870+P68400+P19784); assay: Activity of CK2 at 10 uM; format: protein-complex assay; summary of the method: as §1
[4] = target: Glycogen synthase kinase-3 beta (Homo sapiens) (UniProt P49841); assay: Activity of GSK3-beta at 10 uM; summary of the method: as §1
[5] = target: Ribosomal protein S6 kinase (P70S6K) (Homo sapiens) (UniProt Q9UBS0+P23443); assay: Activity of P70S6K at 10 uM; format: protein-complex assay; summary of the method: as §1
[6] = target: cAMP-dependent protein kinase (PKA) (Homo sapiens) (UniProt P22694+P17612+P22612); assay: Activity of PKA at 10 uM; format: protein assay; summary of the method: as §1
[7] = target: Mitogen-activated protein kinase 14 (Homo sapiens) (UniProt Q16539); assay: Activity of SAPK2-alpha at 10 uM; summary of the method: as §1
HT-29 [8] = assay: Cell cycle arrest in HT29 cells by accumulation at G0/G1 phase at 50 uM after 3 hrs; format: functional, Homo sapiens
Summary of the method: (§2)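 Subconfluent, asynchronous HT-29 cells were treated 3, 6 or 12 h, then pulsed with 10 µM BrdU for 30 min at 37 °C. Cells were fixed in ice-cold 70% ethanol, DNA denatured in 2 M HCl and neutralised with borate. Staining used FITC anti-BrdU, then propidium iodide (0.1 mg/mL) with RNase A. Analysis by flow cytometry with 488 nm laser.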

HT-29 [9] = assay: Cell cycle arrest in HT29 cells by accumulation at S phase at 50 uM after 3 hrs; format: functional, Homo sapiens; summary of the method: as §2
HT-29 [10] = assay: Cell cycle arrest in HT29 cells by accumulation at G2/M phase at 50 uM after 3 hrs; format: functional, Homo sapiens; summary of the method: as §2
HT-29 [11] = assay: Cell cycle arrest in HT29 cells by accumulation at G0/G1 phase at 50 uM after 6 hrs; format: functional, Homo sapiens; summary of the method: as §2
HT-29 [12] = assay: Cell cycle arrest in HT29 cells by accumulation at G2/M phase at 50 uM after 6 hrs; format: functional, Homo sapiens; summary of the method: as §2
MCF7 = assay: Viability of MCF7 cells at 100 uM; format: functional, Homo sapiens
Summary of the method: (§3)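 Cells grown in DMEM with 10% FCS and 4 mM glutamine at 37 °C, plated in 96-well format, preincubated 12 h, then exposed 72 h. Live cells measured by Calcein AM (1 h) fluorescence at 485/538 nm; % viable cells given at 100 µM compound.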

HOS = assay: Viability of HOS cells at 100 uM; format: functional, Homo sapiens; summary of the method: as §3
G-361 = assay: Viability of G361 cells at 100 uM; format: functional, Homo sapiens; summary of the method: as §3
[13] = target: T1, Cyclin-dependent kinase 2/cyclin E; assay: Inhibition of CDK2/Cyclin E; format: protein-complex assay; settings: read-out: Ki app
Summary of the method: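 CDK2-cyclin E made in Sf9 insect cells co-infected with baculoviral constructs, purified on NiNTA. Assayed with 1 mg/mL histone H1, 15 µM ATP plus 0.05 µCi [γ-33P]ATP, in 50 mM HEPES, 10 mM MgCl2, 5 mM EGTA, 10 mM 2-glycerolphosphate, 1 mM NaF, 1 mM DTT, pH 7.4. Activity expressed as percentage of maximum; IC50 taken from dose-response curves.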

[14] = target: Cyclin-dependent kinase 1/cyclin B (Homo sapiens, UniProt P06493); assay: Inhibition of CDK1/Cyclin B in presence of 100 uM ATP; format: protein-complex assay
[15] = target: Cyclin-dependent kinase 2/cyclin A (Homo sapiens, UniProt P24941); assay: Inhibition of CDK2/Cyclin A in presence of 100 uM ATP; format: protein-complex assay
[16] = target: Cyclin-dependent kinase 7/ cyclin H (Homo sapiens, UniProt P50613); assay: Inhibition of CDK7/Cyclin H in presence of 100 uM ATP; format: protein-complex assay
[17] = target: Cyclin-dependent kinase 2/cyclin E (Homo sapiens) (UniProt P24864+P24941+O96020); assay: Activity of CDK2/Cyclin E at 10 uM; format: protein-complex assay
HT-29 [18] = assay: Inhibition of GAPDH mRNA synthesis in HT29 cells measured as number of copies per 10^6 cells by RT PCR at 50 uM after 3 hrs; format: functional, Homo sapiens
Summary of the method: (§4)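 HT-29 cells (5 × 10⁶) treated for 3, 6 or 12 h; total RNA extracted with TRI reagent, 3 µg reverse transcribed with random primers and M-MLV RT (42 °C, 60 min). Absolute transcript copies quantified by TaqMan real-time PCR, 50 cycles, against diluted gene-specific amplicon standards (30–1 000 000 copies); duplicate PCR per sample; values are means of four determinations ± SD.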

HT-29 [19] = assay: Inhibition of GAPDH mRNA synthesis in HT29 cells measured as number of copies per 10^6 cells by RT PCR at 50 uM after 6 hrs; format: functional, Homo sapiens; summary of the method: as §4
HT-29 [20] = assay: Inhibition of GAPDH mRNA synthesis in HT29 cells measured as number of copies per 10^6 cells by RT PCR at 50 uM after 12 hrs; format: functional, Homo sapiens; summary of the method: as §4
HT-29 [21] = assay: Inhibition of CEA mRNA synthesis in HT29 cells measured as number of copies per 10^6 cells by RT PCR at 50 uM after 3 hrs; format: functional, Homo sapiens
Summary of the method: (§5)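 HT-29 cells were treated 3, 6 or 12 h; total RNA extracted with TRI reagent. 3 µg RNA reverse-transcribed with random primers and M-MLV RT at 42 °C for 60 min. CEA transcripts quantified by TaqMan real-time PCR: 50 cycles of 95 °C 15 s and 65 °C 15 s. Absolute copies came from amplicon standards of 30 to 10^6 copies, expressed per 10^6 cells. Samples run in duplicate PCR; values average of four determinations ± SD.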

HT-29 [22] = assay: Inhibition of CEA mRNA synthesis in HT29 cells measured as number of copies per 10^6 cells by RT PCR at 50 uM after 12 hrs; format: functional, Homo sapiens; summary of the method: as §5
HT-29 [23] = assay: Inhibition of EpCAM mRNA synthesis in HT29 cells measured as number of copies per 10^6 cells by RT PCR at 50 uM after 6 hrs; format: functional, Homo sapiens; summary of the method: as §4
HT-29 [24] = assay: Inhibition of EpCAM mRNA synthesis in HT29 cells measured as number of copies per 10^6 cells by RT PCR at 50 uM after 12 hrs; format: functional, Homo sapiens; summary of the method: as §4
HT-29 [25] = assay: Cell cycle arrest in HT29 cells by accumulation at G0/G1 phase at 50 uM after 12 hrs; format: functional, Homo sapiens; summary of the method: as §2
HT-29 [26] = assay: Cell cycle arrest in HT29 cells by accumulation at G2/M phase at 50 uM after 12 hrs; format: functional, Homo sapiens; summary of the method: as §2

Chain of Mitogen-activated protein kinase 14 (Homo sapiens) (Q16539 whole entry): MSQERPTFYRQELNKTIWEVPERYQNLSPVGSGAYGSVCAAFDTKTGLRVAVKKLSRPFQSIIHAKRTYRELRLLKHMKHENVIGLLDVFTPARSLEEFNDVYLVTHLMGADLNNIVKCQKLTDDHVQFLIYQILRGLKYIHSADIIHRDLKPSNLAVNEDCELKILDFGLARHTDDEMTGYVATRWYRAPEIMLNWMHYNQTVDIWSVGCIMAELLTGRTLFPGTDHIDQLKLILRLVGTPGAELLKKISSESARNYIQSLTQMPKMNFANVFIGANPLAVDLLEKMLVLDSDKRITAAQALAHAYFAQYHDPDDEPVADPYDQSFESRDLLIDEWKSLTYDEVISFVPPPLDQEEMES
Chain of Tyrosine-protein kinase ABL1 (Homo sapiens) (P00519 whole entry): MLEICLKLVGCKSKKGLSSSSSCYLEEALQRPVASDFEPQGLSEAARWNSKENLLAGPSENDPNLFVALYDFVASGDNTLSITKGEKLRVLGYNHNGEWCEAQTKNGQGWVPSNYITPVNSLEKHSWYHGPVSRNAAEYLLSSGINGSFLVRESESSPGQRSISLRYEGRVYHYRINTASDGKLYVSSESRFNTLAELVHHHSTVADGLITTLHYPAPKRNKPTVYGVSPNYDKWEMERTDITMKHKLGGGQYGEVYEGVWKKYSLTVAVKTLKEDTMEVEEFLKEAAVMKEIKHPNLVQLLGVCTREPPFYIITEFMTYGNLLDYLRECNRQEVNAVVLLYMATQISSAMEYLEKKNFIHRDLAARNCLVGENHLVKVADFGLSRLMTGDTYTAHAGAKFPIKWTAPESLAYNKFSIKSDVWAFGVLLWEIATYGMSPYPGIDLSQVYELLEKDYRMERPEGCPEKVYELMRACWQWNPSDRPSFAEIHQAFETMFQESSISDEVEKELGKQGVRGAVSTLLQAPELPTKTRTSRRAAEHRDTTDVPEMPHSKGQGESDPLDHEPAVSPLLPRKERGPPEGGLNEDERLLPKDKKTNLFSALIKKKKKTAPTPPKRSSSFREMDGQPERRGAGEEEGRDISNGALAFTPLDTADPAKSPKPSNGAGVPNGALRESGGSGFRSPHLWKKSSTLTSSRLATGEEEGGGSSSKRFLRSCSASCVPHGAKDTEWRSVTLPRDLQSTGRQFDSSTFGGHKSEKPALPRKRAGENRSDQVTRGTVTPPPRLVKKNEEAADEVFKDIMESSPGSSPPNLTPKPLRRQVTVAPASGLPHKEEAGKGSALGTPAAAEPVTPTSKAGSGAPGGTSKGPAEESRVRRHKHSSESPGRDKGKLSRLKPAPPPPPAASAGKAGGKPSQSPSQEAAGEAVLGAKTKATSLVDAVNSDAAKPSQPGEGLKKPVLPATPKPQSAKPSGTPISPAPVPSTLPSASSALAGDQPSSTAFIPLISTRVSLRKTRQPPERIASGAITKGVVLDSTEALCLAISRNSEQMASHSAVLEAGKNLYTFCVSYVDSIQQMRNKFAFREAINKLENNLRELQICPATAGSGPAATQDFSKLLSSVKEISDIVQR
Chain of Cyclin-dependent kinase 7/ cyclin H (P51946 whole entry): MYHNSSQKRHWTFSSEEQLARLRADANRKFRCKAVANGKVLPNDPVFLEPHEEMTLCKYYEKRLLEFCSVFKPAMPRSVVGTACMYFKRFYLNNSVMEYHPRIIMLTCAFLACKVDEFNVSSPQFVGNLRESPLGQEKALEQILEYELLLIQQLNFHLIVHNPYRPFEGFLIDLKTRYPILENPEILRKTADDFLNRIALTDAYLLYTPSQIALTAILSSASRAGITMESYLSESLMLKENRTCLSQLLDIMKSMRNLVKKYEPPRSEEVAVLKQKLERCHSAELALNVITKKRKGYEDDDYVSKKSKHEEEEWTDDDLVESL
Chain of Cyclin-dependent kinase 7/ cyclin H (P50613 whole entry): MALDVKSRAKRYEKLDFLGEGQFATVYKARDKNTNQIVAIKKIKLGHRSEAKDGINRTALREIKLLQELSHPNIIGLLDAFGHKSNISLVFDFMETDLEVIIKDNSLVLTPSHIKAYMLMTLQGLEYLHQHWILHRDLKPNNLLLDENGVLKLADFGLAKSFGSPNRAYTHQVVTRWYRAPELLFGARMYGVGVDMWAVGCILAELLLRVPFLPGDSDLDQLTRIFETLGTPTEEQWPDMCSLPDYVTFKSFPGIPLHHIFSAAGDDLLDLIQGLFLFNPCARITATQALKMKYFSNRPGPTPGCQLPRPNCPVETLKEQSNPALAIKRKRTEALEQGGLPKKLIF
Chain of Glycogen synthase kinase-3 beta (Homo sapiens) (P49841 whole entry, looked up): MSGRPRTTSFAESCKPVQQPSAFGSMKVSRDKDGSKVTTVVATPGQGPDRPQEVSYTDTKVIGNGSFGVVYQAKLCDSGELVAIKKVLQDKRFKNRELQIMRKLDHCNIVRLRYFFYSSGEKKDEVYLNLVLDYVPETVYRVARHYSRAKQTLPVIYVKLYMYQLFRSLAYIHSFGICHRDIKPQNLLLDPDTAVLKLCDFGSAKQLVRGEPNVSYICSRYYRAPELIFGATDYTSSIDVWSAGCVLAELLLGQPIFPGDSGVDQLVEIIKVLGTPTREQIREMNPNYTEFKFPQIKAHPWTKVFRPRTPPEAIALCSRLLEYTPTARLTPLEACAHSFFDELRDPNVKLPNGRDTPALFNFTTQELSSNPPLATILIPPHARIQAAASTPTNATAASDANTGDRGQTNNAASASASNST

IC50 [1]: 3.5 µM | residual activity [2]: 84% | residual activity [3]: 65% | residual activity [4]: 81% | residual activity [5]: 51% | residual activity [6]: 67% | residual activity [7]: 82% | Ki [13]: 13.3 µM | IC50 [14]: 44 µM | IC50 [15]: 69 µM | IC50 [16]: 26 µM | residual activity [17]: 31%
SMILES: Nc1n[nH]c(N)c1/N=N/c1ccc(O)cc1
Activity (HT-29 [8]): 32.9% | Activity (HT-29 [9]): 55.7% | Activity (HT-29 [10]): 11.4% | Activity (HT-29 [11]): 35.9% | Activity (HT-29 [12]): 9.9% | Activity (MCF7): 20% | Activity (HOS): 22% | Activity (G-361): 8.3% | Activity (HT-29 [18]): 3342533 | Activity (HT-29 [19]): 3785908 | Activity (HT-29 [20]): 1811960 | Activity (HT-29 [21]): 27900 | Activity (HT-29 [22]): 12005 | Activity (HT-29 [23]): 5069600 | Activity (HT-29 [24]): 2951620 | Activity (HT-29 [25]): 27.2% | Activity (HT-29 [26]): 6.8%

Source: ChEMBL document CHEMBL1137343, “4-arylazo-3,5-diamino-1H-pyrazole CDK inhibitors: SAR study, crystal structure in complex with CDK2, selectivity, and cellular effects” (J Med Chem, 2006)
